In the library only some 1.8% were active in any assay of this set; here they are far more common.
NPY2 pot ag – human NPY-Y2 potentiation or agonism, primary screen. P49146. cells expressing NPY-Y2, potentiator/agonist read-out. activation, % at 3.6 µM. 220,000 tested, 0.45% active; in the data active means activation above about 27%;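 further: cells stimulated with NPY near EC25 plus isoproterenol at EC100; 0% = vehicle plus submaximal agonist and 100% = vehicle plus saturating agonist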
Target sequence (P49146 whole entry, looked up): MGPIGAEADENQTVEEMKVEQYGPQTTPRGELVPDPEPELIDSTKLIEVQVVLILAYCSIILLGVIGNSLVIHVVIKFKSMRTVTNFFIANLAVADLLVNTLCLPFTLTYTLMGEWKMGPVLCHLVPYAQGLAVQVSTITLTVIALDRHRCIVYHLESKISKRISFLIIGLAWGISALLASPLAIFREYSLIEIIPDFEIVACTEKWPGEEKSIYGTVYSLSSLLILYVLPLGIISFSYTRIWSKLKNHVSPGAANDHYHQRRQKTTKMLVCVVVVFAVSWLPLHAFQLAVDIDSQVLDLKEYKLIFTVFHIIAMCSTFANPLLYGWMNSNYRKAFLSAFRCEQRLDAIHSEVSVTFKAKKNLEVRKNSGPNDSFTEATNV
NPY1 pot ag – potentiates or activates human NPY-Y1 receptor | P25929 | 220,000 tested, 0.37% active | NPY-Y1 expressing cells, potentiator/agonist activation | activation, % at 3.6 µM; in the data active means activation above about 33%, passing the limit was not always enough;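 further: cells stimulated with NPY at EC10 then isoproterenol at EC100; 0% = low agonist plus stimulus and 100% = saturating agonist plus stimulus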
NPY Y2 blocker – NPY-Y2 (human) receptor antagonism. NPY-Y2 expressing cells, antagonist mode. inhibition, % at 2.7 µM. 140,000 tested, 0.99% active; in the data active means inhibition above about 17%;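 further: 0% = vehicle with agonist challenge and 100% = reference antagonist with challenge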
NPY Y1 blocker – blocks the human neuropeptide Y Y1 receptor; P25929; inhibition, % at 3.6 µM; HEK293-CNG Y1 cells, membrane potential fluorescence; NPY at EC95, then isoproterenol; 200,000 tested, 1% active; AID 1040;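 active means inhibition above the campaign mean inhibition of all tested compounds plus 3 SD, cut at about 20% in these data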;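 further: 0% = DMSO wells given NPY plus isoproterenol and 100% = isoproterenol alone without NPY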
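material = HEK293 cells with Y1 receptor plus CNG channel | also added = NPY 25 nM then isoproterenol 1 µM plus Ro 20-1724 25 µM | schedule = dye 3 h, compound 60 min room temperature, stimulation 45 min | measured by = membrane potential fluorescence | benchmarks = high control isoproterenol alone, low control NPY with isoproterenol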
NPY-Y1 antag ct – antagonizes human NPY-Y1, counter-screen to NPY-Y2 antagonists; shares compounds with NPY Y2 blocker; 710 tested, 19% active; inhibition, % at 3.6 µM; cell-based NPY-Y1 antagonism counterscreen; in the data active means inhibition above about 20%;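 further: cells challenged with NPY then isoproterenol with cAMP sensed through a CNG channel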
NPY2 antag conf – human NPY-Y2 antagonism, confirmation; shares compounds with NPY Y2 blocker; HEK293 NPY-Y2 CNG channel, membrane potential fluorescence; inhibition, % at 2.8 µM; 710 tested, 32% active; AID 1257;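 active means mean inhibition of triplicate wells above the hit cutoff set in the primary screen, cut at about 17% in these data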;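 further: 0% = DMSO with NPY challenge and 100% = BIIE0246 high control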
* = called active by the depositor; . = no result given; + = active, no number.

SMILES	NPY2 pot ag	NPY1 pot ag	NPY Y2 blocker	NPY Y1 blocker	NPY-Y1 antag ct	NPY2 antag conf
CC(=O)c1c(OC(=O)c2ccco2)c2ccccc2n1C	-8	-6	4	1	.	.
Cc1c(-c2cc(C(=O)O)on2)cnn1C	4	4	.	1	.	.
Cc1nnc(Sc2nc3c(c(=O)n(C)c(=O)n3C)n2Cc2ccc(Cl)cc2)s1	-12	-3	0	5	.	.
CN(C)S(=O)(=O)Nc1cc(Cl)cc(Cl)c1	-12	-16	.	20	.	.
CCCc1cc(-c2n[nH]c(=S)n2CC)cs1	-15	-24	.	12	.	.
COc1ccccc1NC(=O)CSc1nnc(C2CCCCC2)n1-c1ccccc1	-2	31	.	.	.	.
COc1ccc(NC(C)(C)c2nnnn2-c2c(C)cccc2C)cc1	8	6	.	.	.	.
NS(=O)(=O)c1ccc2nc(NC(=O)c3ccncc3)sc2c1	4	-10	.	-7	.	.
c1ccc(-c2c(-c3ccccc3)n(Cc3ccco3)c3ncnc(NCCCn4ccnc4)c23)cc1	-27	-55	29*	13	10	12
CCOc1ccc2nc(NC(=O)CS(=O)(=O)c3ccc(C)cc3)sc2c1	-18	-17	25*	8	16	18*
O=[N+]([O-])c1ccc(N/N=C/c2c[nH]c3ccccc23)cc1	48*	55*	-8	-20	.	.
O=C(C1CC1)N1CCN(C(c2ccccc2)c2ccccc2)CC1	-8	-7	1	6	.	.
COc1cccc(C2=NN(C(=O)c3cccs3)C(O)(C(F)(F)F)C2)c1 (stereo not given)	-22	-29	.	8	.	.
CCCCc1nc2ccccc2c(N)c1CCC (tested in a mixture with another compound)	8	-49	18*	15	5	5
CCOC(=O)C(=O)Nc1ccccc1C(=O)NCc1ccccc1	16	7	.	6	.	.
O=C(COC(=O)c1cccc(Cl)c1)Nc1cc(Cl)ccc1Oc1ccccc1	-1	-10	19*	14	14	12
COc1ccc(NC(=O)C2CCCC2)cn1	-4	-5	.	3	.	.
Cc1c([N+](=O)[O-])c(C(=O)N2CCCC2)nn1C	-3	16	0	5	.	.
CCCCc1cc(O)c(CCCC)c(O)c1	14	19	21*	-6	-1	-4
CN(C)/C=N/c1cc(=O)[nH]c(=O)n1C	3	-2	0	2	.	.
CC(Cc1ccccc1)C(=O)N(C)Cc1cccnc1 (stereo not given)	3	9	1	0	.	.
Cc1ccc(-n2nc(C)cc2Nc2ncc(Cl)cc2Cl)cc1	-4	-12	3	11	.	.
CC(C)c1ccccc1NC(=O)COC(=O)c1c2c(nc3ccccc13)CCN(Cc1ccccc1)C2	-6	-18	19*	18	17	9
COc1ccccc1C1=NN(C2=NN=C(N)Cc3ncnn32)C(O)(C(F)(F)F)C1 (stereo not given)	-3	-7	.	11	.	.
Cc1ccc(OCC(O)Cn2c(=N)n(CCN3CCOCC3)c3ccccc32)cc1 (stereo not given)	-1	3	5	17	.	.
SMILES	NPY2 pot ag	NPY1 pot ag	NPY Y2 blocker	NPY Y1 blocker	NPY-Y1 antag ct	NPY2 antag conf
O=C(NC1CCCC1)C(c1ccsc1)N(CCc1ccccc1)C(=O)Cc1cccs1 (stereo not given)	13	4	34*	8	21*	13
Cc1onc(-c2ccccc2Cl)c1C(=O)Nc1sc2c(c1C#N)CCC2	-79	-51	26*	3	9	18*
COc1ccc(CN(C)Cc2nc3scc(-c4ccccc4)c3c(=O)[nH]2)cc1OC	8	-3	1	0	.	.
CN(C)S(=O)(=O)c1cccc(NC(=O)Cc2ccc(Cl)cc2)c1	3	6	4	-7	.	.
COC(=O)c1ccc(OC)c(CSc2nnc(COc3ccccc3)o2)c1	-4	-34	18*	13	7	11
O=C(c1ccccc1F)N(NC(=O)C(O)(c1ccccc1)c1ccccc1)c1ccccc1	-2	-47	30*	39*	.	.
Cc1ccc2cccc(NC(=S)NC(=O)c3ccccc3)c2n1	-51	-48	22*	14	20*	43*
O=C(c1ccccn1)N(Cc1ccco1)C1(C(=O)NC2CCCCC2)CCCCC1	1	2	32*	19	11	6
O=C(Cc1ccc(Cl)cc1)Nc1ccc(NC(=O)c2ccccc2)cc1	10	22	21*	11	0	2
CCOC(=O)N1CCN(C(=O)c2cc3c(s2)-c2ccc(Cl)cc2S(=O)(=O)C3)CC1	-3	0	.	6	.	.
CC1=CC(=O)c2ccccc2C1=O	1	2	1	-3	.	.
O=C1NC(=NCc2ccccc2)S/C1=C\c1ccccc1	-5	-21	1	4	.	.
COc1ccc(/C=C/C(=O)NC(C)CCc2ccccc2)cc1OC (stereo not given)	7	17	.	8	.	.
COc1ccc(-c2cc(C(=O)Nc3c(Cl)cc(Cl)cc3Cl)c3ccccc3n2)cc1OC	-25	-20	79*	10	152*	195*
COc1ccc(-c2cc(C(=O)Nc3ccc(Cl)cc3Cl)c3ccccc3n2)cc1OC	-16	-29	124*	6	133*	+
C/C(=N/NS(C)(=O)=O)c1ccc2ccccc2c1	-3	-10	17*	1	8	5
Nn1c(CSc2nc3ccccc3o2)nnc1CSc1nc2ccccc2o1	-39	-65	17*	17	13	15
O=C(O)CSc1nnc(-c2ccc3c(c2)OCO3)o1	-22	-32	31*	14	18	18*
O=C(Nc1ccccc1Cl)C1C2CCC3C(CCC21)C3(Cl)Cl (stereo not given)	2	-33	18*	20	12	10
COCCOC(=O)c1c(C)oc2ccc(NS(=O)(=O)c3ccccc3)cc12	-13	-3	5	0	.	.
COc1ccc(C(=O)CSc2nnc(CN3CCCCC3)n2-c2ccc(Cl)cc2)cc1OC	4	20	4	6	.	.
CCCCCn1c(CCC(=O)Oc2ccccc2OC)nc2c1c(=O)[nH]c(=O)n2CCCC	-18	-19	13	3	.	.
CCC(C)C(=O)Nc1cccc(SC)c1 (stereo not given)	4	4	.	2	.	.
CN(C)CCOc1ccccc1C(C)(C)C	-19	-24	2	1	.	.
CC(C)n1c(C(=O)OCC(=O)NCc2ccc3c(c2)OCO3)cc2sccc21	-3	-28	22*	6	8	8
COc1ccc(OCCNc2cc(N3CCCCC3)ccc2[N+](=O)[O-])cc1	-7	-12	18*	7	4	7
CCn1c(C(C)NC(=O)c2cccs2)n[nH]c1=S (stereo not given)	-2	5	22*	1	1	0
CN(C)CCCN(C(=O)CCc1ccccc1)c1nc2c(F)cccc2s1	-8	-39	10	12	.	.
